Reference: ChEMBL document CHEMBL1129477, “Structure-activity relationships of the quinolone antibacterials against mycobacteria: effect of structural changes at N-1 and C-7” (J Med Chem, 1996)
≈ marks a conversion by molar mass, not a printed value.

Key:
Type in all cases: functional
[1] = system: Escherichia coli; test: Anti-bacterial activity was tested against Gram-negative EC-1 bacterium
Method in brief: (§1)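 Standard microtitration MIC determination (µg/mL) against four representative Gram-negative and Gram-positive bacterial strains.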

[2] = system: Mycolicibacterium fortuitum; test: Anti-bacterial activity tested against Mycobacterium fortuitum (ATCG 6841)
[3] = system: Mycolicibacterium smegmatis; test: Anti-bacterial activity tested against Mycobacterium smegmatis (ATCG 19420)
[4] = system: Staphylococcus aureus; test: Anti-bacterial activity was tested against Gram-positive SA-13 bacterium; method in brief: as §1
[5] = system: Streptococcus pyogenes; test: Anti-bacterial activity tested against Gram-positive SP1-1 bacterium; method in brief: as §1
[6] = system: Pseudomonas aeruginosa; test: Anti-bacterial activity tested against Gram-negative PA-7 bacterium; method in brief: as §1

SMILES | MIC [1] [µg/mL] | MIC [2] [µg/mL] | MIC [3] [µg/mL] | MIC [4] [µg/mL] | MIC [5] [µg/mL] | MIC [6] [µg/mL]
CCn1cc(C(=O)O)c(=O)c2cc(F)c(N3CCC(N)C3)cc21 (configuration not stated) | 0.4 (≈ 1.25 µM) | 1 (≈ 3.13 µM) | 4 (≈ 12.5 µM) | 1.6 (≈ 5.01 µM) | 0.8 (≈ 2.51 µM) | 0.8 (≈ 2.51 µM)
CC1CN(c2cc3c(cc2F)c(=O)c(C(=O)O)cn3C2CCC2)CCN1 (configuration not stated) | 0.4 (≈ 1.11 µM) | 0.25 (≈ 0.696 µM) | 1 (≈ 2.78 µM) | 3.1 (≈ 8.63 µM) | > 3.1 | 1.6 (≈ 4.45 µM)
CN1CCN(c2cc3c(cc2F)c(=O)c(C(=O)O)cn3-c2ccc(F)cc2F)CC1 | 0.2 (≈ 0.479 µM) | 0.25 (≈ 0.599 µM) | 0.5 (≈ 1.2 µM) | 0.2 (≈ 0.479 µM) | 1.6 (≈ 3.83 µM) | 0.8 (≈ 1.92 µM)
CC(C)n1cc(C(=O)O)c(=O)c2cc(F)c(N3CCC(N)C3)cc21 (configuration not stated) | 0.8 (≈ 2.4 µM) | 1 (≈ 3 µM) | 2 (≈ 6 µM) | 3.1 (≈ 9.3 µM) | > 3.1 | 1.6 (≈ 4.8 µM)
CC(C)NCC1CCN(c2cc3c(cc2F)c(=O)c(C(=O)O)cn3C2CC2)C1 (configuration not stated) | 0.4 (≈ 1.03 µM) | 0.25 (≈ 0.645 µM) | 0.5 (≈ 1.29 µM) | 0.4 (≈ 1.03 µM) | 1.6 (≈ 4.13 µM) | 3.1 (≈ 8 µM)
CCCCN1CCN(c2cc3c(cc2F)c(=O)c(C(=O)O)cn3-c2ccc(F)cc2F)CC1 | 0.8 (≈ 1.74 µM) | 1 (≈ 2.18 µM) | 2 (≈ 4.35 µM) | 0.4 (≈ 0.871 µM) | 3.1 (≈ 6.75 µM) | 3.1 (≈ 6.75 µM)
CCN1CCN(c2cc3c(cc2F)c(=O)c(C(=O)O)cn3-c2ccc(F)cc2F)CC1 | 0.4 (≈ 0.927 µM) | 0.5 (≈ 1.16 µM) | 1 (≈ 2.32 µM) | 0.2 (≈ 0.464 µM) | 0.8 (≈ 1.85 µM) | 1.6 (≈ 3.71 µM)
CC1CN(c2cc3c(cc2F)c(=O)c(C(=O)O)cn3C(C)C)CCN1 (configuration not stated) | 0.8 (≈ 2.3 µM) | 0.5 (≈ 1.44 µM) | 2 (≈ 5.76 µM) | 3.1 (≈ 8.92 µM) | > 3.1 | 3.1 (≈ 8.92 µM)
CCN1CCN(c2cc3c(cc2F)c(=O)c(C(=O)O)cn3C(C)(C)C)CC1 | 0.2 (≈ 0.533 µM) | 0.13 (≈ 0.346 µM) | 0.13 (≈ 0.346 µM) | 0.2 (≈ 0.533 µM) | > 3.1 | 1.6 (≈ 4.26 µM)
CC1CN(c2cc3c(cc2F)c(=O)c(C(=O)O)cn3C2CC2)CC(C)N1 (configuration not stated) | 0.05 (≈ 0.139 µM) | 0.06 (≈ 0.167 µM) | 0.13 (≈ 0.362 µM) | 0.4 (≈ 1.11 µM) | > 3.1 | 0.8 (≈ 2.23 µM)
NC1CCN(c2cc3c(cc2F)c(=O)c(C(=O)O)cn3-c2ccc(F)cc2F)C1 (configuration not stated) | 0.03 (≈ 0.0744 µM) | 0.13 (≈ 0.322 µM) | 0.13 (≈ 0.322 µM) | 0.05 (≈ 0.124 µM) | 0.1 (≈ 0.248 µM) | 0.2 (≈ 0.496 µM)
O=C(O)c1cn(C2CCC2)c2cc(N3CCNCC3)c(F)cc2c1=O | 0.4 (≈ 1.16 µM) | 0.5 (≈ 1.45 µM) | 2 (≈ 5.79 µM) | 3.1 (≈ 8.98 µM) | > 3.1 | 1.6 (≈ 4.63 µM)
CC(C)CN1CCN(c2cc3c(cc2F)c(=O)c(C(=O)O)cn3-c2ccc(F)cc2F)CC1 | 3.1 (≈ 6.75 µM) | 2 (≈ 4.35 µM) | 4 (≈ 8.71 µM) | 0.8 (≈ 1.74 µM) | > 3.1 | > 3.1
CCN1CCN(c2cc3c(cc2F)c(=O)c(C(=O)O)cn3C2CCC2)CC1 | 0.8 (≈ 2.14 µM) | 0.5 (≈ 1.34 µM) | 2 (≈ 5.36 µM) | 3.1 (≈ 8.3 µM) | > 3.1 | > 3.1
NC1CCN(c2cc3c(cc2F)c(=O)c(C(=O)O)cn3C2CC2)C1 (configuration not stated) | 0.05 (≈ 0.151 µM) | < 0.03 | 0.25 (≈ 0.754 µM) | 0.4 (≈ 1.21 µM) | 0.8 (≈ 2.41 µM) | 0.2 (≈ 0.604 µM)
CNCC1CCN(c2cc3c(cc2F)c(=O)c(C(=O)O)cn3C2CC2)C1 (configuration not stated) | 0.2 (≈ 0.556 µM) | 0.25 (≈ 0.696 µM) | 0.5 (≈ 1.39 µM) | 0.2 (≈ 0.556 µM) | 0.1 (≈ 0.278 µM) | 0.8 (≈ 2.23 µM)
CCn1cc(C(=O)O)c(=O)c2cc(F)c(N3CCNC(C)C3)cc21 (configuration not stated) | 0.2 (≈ 0.6 µM) | 1 (≈ 3 µM) | 2 (≈ 6 µM) | 3.1 (≈ 9.3 µM) | > 3.1 | > 3.1
CC(C)n1cc(C(=O)O)c(=O)c2cc(F)c(N3CCNCC3)cc21 | 0.8 (≈ 2.4 µM) | 1 (≈ 3 µM) | 4 (≈ 12 µM) | > 3.1 | > 3.1 | 1.6 (≈ 4.8 µM)
CCn1cc(C(=O)O)c(=O)c2cc(F)c(N3CCNCC3)cc21 [NORFLOXACIN] | 0.1 (≈ 0.313 µM) | 0.5 (≈ 1.57 µM) | 2 (≈ 6.26 µM) | 3.1 (≈ 9.71 µM) | > 3.1 | 0.8 (≈ 2.51 µM)
CC1CN(c2cc3c(cc2F)c(=O)c(C(=O)O)cn3C(C)(C)C)CCN1 (configuration not stated) | 0.1 (≈ 0.277 µM) | 0.03 (≈ 0.083 µM) | 0.06 (≈ 0.166 µM) | 0.4 (≈ 1.11 µM) | > 3.1 | 0.8 (≈ 2.21 µM)
CC1CN(c2cc3c(cc2F)c(=O)c(C(=O)O)cn3C2CCC2)CC(C)N1 (configuration not stated) | 0.4 (≈ 1.07 µM) | 0.13 (≈ 0.348 µM) | 0.5 (≈ 1.34 µM) | 3.1 (≈ 8.3 µM) | > 3.1 | 3.1 (≈ 8.3 µM)
CNCC1CCN(c2cc3c(cc2F)c(=O)c(C(=O)O)cn3C(C)C)C1 (configuration not stated) | 3.1 (≈ 8.58 µM) | 2 (≈ 5.53 µM) | 8 (≈ 22.1 µM) | 3.1 (≈ 8.58 µM) | 3.1 (≈ 8.58 µM) | > 3.1
